# NR2E3 ag-1: agonists of human NR2E3 nuclear receptor | Q9Y5X4 | inhibition of corepressor binding, % at 3.98 µM | 0.35% of 360,000 active | CHO-S Gal4-NCOR/VP16-NR2E3 two-hybrid, luciferase;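 active = inhibition above the mean of all tested compounds plus 3 SD, cut at about 70% in these data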;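 also: 0% = DMSO with NR2E3 transfected cells and 100% = cells lacking NR2E3 construct; higher means lower luciferase signal from less NR2E3 corepressor binding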
# Target sequence (Q9Y5X4 whole entry, looked up, the tested form may be a part): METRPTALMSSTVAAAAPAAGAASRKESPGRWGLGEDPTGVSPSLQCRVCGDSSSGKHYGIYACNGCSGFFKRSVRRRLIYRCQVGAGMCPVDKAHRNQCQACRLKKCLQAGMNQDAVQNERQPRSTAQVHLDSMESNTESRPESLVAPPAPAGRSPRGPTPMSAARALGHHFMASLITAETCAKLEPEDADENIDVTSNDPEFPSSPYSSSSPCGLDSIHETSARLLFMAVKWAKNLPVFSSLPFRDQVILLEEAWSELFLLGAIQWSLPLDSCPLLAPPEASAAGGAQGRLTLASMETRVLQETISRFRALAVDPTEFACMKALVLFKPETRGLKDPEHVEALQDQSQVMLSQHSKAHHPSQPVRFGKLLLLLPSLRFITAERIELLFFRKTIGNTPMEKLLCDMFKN
# EBV LMP1 NFkB: reduces LMP1-driven NF-kappaB luciferase signal. 0.69% of 350,000 active. LMP1-induced NF-kappaB luciferase reporter cells, luminescence. inhibition, % at 12.5 µM; in the data active = inhibition above about 41%;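 also: 0% = neutral control wells and 100% = reference inhibitor control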
# NR2E3 ag-2: activates human photoreceptor nuclear receptor NR2E3; 0.12% of 320,000 active; AID 2300; GST-NR2E3/biotin-RetCOR TR-FRET, 1536-well; inhibition of corepressor binding, % at 4.78 µM;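 active = percent inhibition above the cutoff of mean plus 3 SD of all tested compounds, set per screening campaign, cut at about 20% in these data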;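 also: 0% = DMSO wells and 100% = biotin wells as full block of FRET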
#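 Test system: GST-NR2E3 and biotin-RetCOR proteins | Quantity: 1.35 nM GST-tagged NR2E3 final | Medium: Tris pH 7.5 | Also added: 7 nM biotin-RetCOR | Dosing: Compound at 4.8 µM, single dose | Timing: 5 h at 4 °C | Detection: Time-resolved FRET | Read-out basis: Percent inhibition | Benchmarks: Biotin wells as high control, 0.6% DMSO wells as low control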
# TROY signal inh: TROY signaling inhibition | inhibition, % at 10 µM | 0.98% of 360,000 active | AID 1347056 | Q293 LMP1-TROYcd NF-kB luciferase reporter, 4 h;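 active = compounds whose plate-normalised and pattern-corrected inhibition of the luciferase reporter signal at the single screening dose is 50% or more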
# HIF act: HIF pathway transcriptional activation. activation, % at 7.5 µM (by protocol). AID 1910. 0.32% of 300,000 active. U2OS HRE-luciferase reporter, luminescence; normalized: DMSO 0%, desferrioxamine 100%;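 active = mean activation of at least 10% of the iron chelator positive control signal, with at least half of replicates also reaching 10%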
# NR2E3 ag conf: confirmation of human NR2E3 agonists. CHO-S mammalian two-hybrid NR2E3-NCOR, luciferase luminescence. shares compounds with NR2E3 ag-1. 51% of 2,300 active. inhibition, % at 3.98 µM;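 active = average inhibition above a cutoff equal to the mean inhibition of all tested compounds plus one SD, cut at about 70% in these data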;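 also: 0% = DMSO in NR2E3 cells and 100% = DMSO in cells lacking NR2E3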
# GAL4-VP16 luc: reduces GAL4-VP16 reporter signal in NR2E3 counterscreen | CHO-S GAL4-VP16 luciferase reporter, luminescence | 29% of 2,300 active | shares compounds with NR2E3 ag-1 | inhibition, % at 3.98 µM;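 active = mean inhibition above a cutoff equal to the average over all tested compounds plus one standard deviation, cut at about 70% in these data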;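 also: luciferase from a UAS reporter driven by GAL4-VP16 transactivation; 0% = DMSO with VP16-transfected cells and 100% = DMSO with cells lacking VP16; higher means less reporter light so more repression of VP16 activity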
# Numbers without * were called inactive; . = no result shown. Rows were chosen to be rich in hits. Some 2% of all compounds tested hit in one or more screens of this group.
SMILES,NR2E3 ag-1,EBV LMP1 NFkB,NR2E3 ag-2,TROY signal inh,HIF act,NR2E3 ag conf,GAL4-VP16 luc
COc1ccc(CCNc2ccc(N3C(=O)CC(C)C3=O)cc2[N+](=O)[O-])cc1 (stereo not drawn),-7,10,1,20,0,.,.
CC1(C(=O)Nc2ccc3c(c2)OCO3)CCN1C(=O)Cc1ccc(-c2ccccc2)cc1 (stereo not drawn),94*,.,.,25,.,97*,84*
CCOC(=O)c1ccc(Nc2nc(C(=O)OCC)nc3ccccc23)cc1,-73,8,5,7,0,.,.
CC(C)CCNC(=O)CN(Cc1ccccc1)C(=O)CCC(=O)Nc1ccccn1,2,-5,4,17,-1,.,.
Nc1nc(N)nc(-c2cc(O)ccc2O)n1,76*,20,-1,19,.,85*,56
CC(=O)c1cn(CC(=O)Nc2ccc(C)cc2C)c2ccccc12,54,12,4,22,1,77*,49
Cc1nc2ccccc2cc1OCc1ccc(Cl)cc1,78*,-13,2,-12,3,92*,73*

# High-throughput results (PubChem)
